Measurements reported in ChEMBL document CHEMBL1156834, “Syntheses and biological activities of KRN7000 analogues having aromatic residues in the acyl and backbone chains with varying stereochemistry” (Bioorg Med Chem Lett, 2010).
Calls of active or inactive are those of the source.

What was measured:
Format in all cases: cell-based
[1] = target: T1, Antigen-presenting glycoprotein CD1d (Homo sapiens) (UniProt P15813); experiment: Induction of CD1D-mediated IL-4 production in human iNKT cells expressing CD4 at 25 nM after 18 hrs by ELISA
T1 sequence (whole entry): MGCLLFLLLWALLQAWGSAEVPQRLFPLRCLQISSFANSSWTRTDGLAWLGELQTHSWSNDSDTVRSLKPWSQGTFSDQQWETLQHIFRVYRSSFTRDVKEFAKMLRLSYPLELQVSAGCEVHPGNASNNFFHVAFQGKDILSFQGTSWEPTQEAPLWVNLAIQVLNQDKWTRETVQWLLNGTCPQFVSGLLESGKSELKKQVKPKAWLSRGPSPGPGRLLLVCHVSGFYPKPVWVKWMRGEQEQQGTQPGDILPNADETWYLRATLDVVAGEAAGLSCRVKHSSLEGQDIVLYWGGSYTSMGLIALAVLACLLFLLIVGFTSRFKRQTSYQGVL
Outline: (§1)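 CD4⁺ human iNKT clone HDD11 with CD1d-transfected HeLa cells as APC, in RPMI-1640 plus 10% FBS. 2.5 × 10⁴ HeLa cells were pulsed with glycolipid for 18 h at 37 °C, washed, then given fresh glycolipid-free medium with 2.5 × 10⁴ iNKT cells. Supernatants were taken after a further 18 h at 37 °C, and cytokine was measured by capture ELISA.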

[2] = target: T1, Antigen-presenting glycoprotein CD1d (Homo sapiens); experiment: Induction of CD1D-mediated IL-13 production in human iNKT cells expressing CD4 at 400 nM after 18 hrs by ELISA; outline: as §1
[3] = target: T1, Antigen-presenting glycoprotein CD1d (Homo sapiens); experiment: Induction of CD1D-mediated IFN-gamma production in human iNKT cells expressing CD4 at 25 nM after 18 hrs by ELISA; outline: as §1
[4] = target: T1, Antigen-presenting glycoprotein CD1d (Homo sapiens); experiment: Induction of CD1D-mediated IL-13 production in human iNKT cells expressing CD4 at 25 nM after 18 hrs by ELISA; outline: as §1
[5] = target: T1, Antigen-presenting glycoprotein CD1d (Homo sapiens); experiment: Induction of CD1D-mediated IL-13 production in human iNKT cells expressing CD4 at 25 to 400 nM after 18 hrs by ELISA; outline: as §1
[6] = target: T1, Antigen-presenting glycoprotein CD1d (Homo sapiens); experiment: Induction of CD1D-mediated IFN-gamma production in human iNKT cells expressing CD4 at 25 to 400 nM after 18 hrs by ELISA; outline: as §1
[7] = target: T1, Antigen-presenting glycoprotein CD1d (Homo sapiens); experiment: Induction of CD1D-mediated IL-4 production in human iNKT cells expressing CD4 at 25 to 400 nM after 18 hrs by ELISA; outline: as §1

Measured: Activity

CCCCCCCCCCCCCCCCCCCCCCCCCC(=O)N[C@H](CCCCCCCCCCCCCCCC)CO[C@H]1O[C@H](CO)[C@H](O)[C@H](O)[C@H]1O
active: [1] | [2] | [3] | [4]

CCCCCCCCCCCCCCCC[C@H](CO[C@H]1O[C@H](CO)[C@H](O)[C@H](O)[C@H]1O)NC(=O)CCCCCCCCCc1ccccc1
active: [2] | [5] | [6] | [7]

CCCCCCCCCCCCCCCCCCCCCCCCCC(=O)N[C@@H](CO[C@H]1O[C@H](CO)[C@H](O)[C@H](O)[C@H]1O)[C@@H](O)CCCCCCCCCCCCCCC
active: [1] | [2] | [3] | [4]

CCCCCCCCCCCCCC[C@H](O)[C@H](O)[C@H](CO[C@H]1O[C@H](CO)[C@H](O)[C@H](O)[C@H]1O)NC(=O)CCCCCc1ccccc1
active: [1] | [2] | [3] | [4]

CCCCCCCCCCCCCCCCCCCCCCCCCC(=O)N[C@@H](CO[C@H]1O[C@H](CO)[C@H](O)[C@H](O)[C@H]1O)[C@H](O)[C@H](O)CCCc1ccccc1
active: [2] | [5] | [6] | [7]

CCCCCCCCCCCCCCCCCCCCCCCCCC(=O)N[C@@H](CO[C@H]1O[C@H](CO)[C@H](O)[C@H](O)[C@H]1O)[C@H](O)[C@@H](O)CCCc1ccccc1
active: [1] | [2] | [3] | [4]

CCCCCCCCCCCCCCCCCCCCCCCCCC(=O)N[C@@H](CO[C@H]1O[C@H](CO)[C@H](O)[C@H](O)[C@H]1O)[C@H](O)[C@H](O)CCCCCCCCCCCCCC
active: [2]

CCCCCCCCCCCCCCC[C@H](O)[C@H](CO[C@H]1O[C@H](CO)[C@H](O)[C@H](O)[C@H]1O)NC(=O)CCCCCCCCCc1ccccc1
active: [1] | [2] | [3] | [4]
